Laboratory results taken from ChEMBL document CHEMBL4177756, “Small Molecule Neuropilin-1 Antagonists Combine Antiangiogenic and Antitumor Activity with Immune Modulation through Reduction of Transforming Growth Factor Beta (TGFβ) Production in Regulatory T-Cells” (J Med Chem, 2018).
Active and inactive are the calls of the source. No cut-off for these calls is given here. Positions of bridges follow the written chain, without caps; N, C: chain ends. Residues, ends and D or L forms follow the SMILES beside them. *: point of attachment. Octanoyl = CCCCCCCC(=O)*

Legend:
[1] = in vivo; settings: mouse, iv, 2.5 mg/kg
[2] = biological target: T1, Neuropilin-1 (Homo sapiens, UniProt O14786); test: Binding affinity to N-terminal His6-tagged recombinant human NRP1-b1 domain expressed in Escherichia coli Rosetta Gami 2 (DE3) pLysS cells by SPR method
How it was run: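 Human NRP1-b1 (residues 273–427, His6-tagged) was amine-coupled to a CM5 chip at high and low density; an unmodified spot served as reference. Runs were at 25 °C in PBS with 0.05% P20 and 3% DMSO. Compound was tested as 2-fold dilutions from 16 µM to 31 nM with 60 s injections. KD was taken from steady-state responses, DMSO-corrected; mean ± SD of the two surfaces.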

[3] = biological target: T1, Neuropilin-1; test: Binding affinity to recombinant human NRP1 extracellular domain by SPR method
[4] = Half life in human plasma at 10 uM by MS/MS analysis; type: ADME, cell-free
[5] = biological target: T1, Neuropilin-1; test: Inhibition of VEGF-A-stimulated NRP1-mediated VEGFR2 phosphorylation at Tyr1175 in HUVEC at 30 uM preincubated for 30 mins followed by VEGFA stimulation measured after 10 mins by immunoblot method relative to control; type: cell-based
How it was run: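 Confluent HUVECs serum-starved 16 h in 0.5% serum, preincubated 30 min with 3, 10 or 30 µM compound, 0.1% DMSO or medium, then 1 ng/mL VEGF-A for 10 min. RIPA lysates were immunoblotted. Densitometry of pVEGF-R2/KDR was normalised to total VEGF-R2/KDR, from three independent experiments, means ± SEM.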

[6] = system: HUVEC; test: Antiangiogenic activity in HUVEC co-cultured with HDF assessed as inhibition of VEGFA-induced tubular network length at 30 uM after 4 days by immunofluorescence method relative to control; type: functional; settings: Homo sapiens, 96 h
How it was run: (§1)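 HDF were grown to confluence in 24-well plates and 10000 HUVECs were seeded on top in endothelial growth medium with 1% FBS. Cocultures received 0.1% DMSO, VEGF 25 ng/mL, 30 μM compound, or compound plus VEGF, for 4 days at 37 °C. They were ethanol-fixed and stained for von Willebrand factor. Branch points, network area and length were scored in four fields per well; three independent experiments.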

[7] = species: Homo sapiens; test: Antiinvasive activity in VEGFA-induced NRP1 expressing human A375P spheroids at 30 uM after 7 days; type: functional
[8] = biological target: T2, Neuropilin-2 (Homo sapiens) (UniProt O60462); test: Binding affinity to His6-tagged recombinant human NRP2 at 62.5 to 1000 nM treated for 60 secs by SPR method
T2 sequence (whole entry): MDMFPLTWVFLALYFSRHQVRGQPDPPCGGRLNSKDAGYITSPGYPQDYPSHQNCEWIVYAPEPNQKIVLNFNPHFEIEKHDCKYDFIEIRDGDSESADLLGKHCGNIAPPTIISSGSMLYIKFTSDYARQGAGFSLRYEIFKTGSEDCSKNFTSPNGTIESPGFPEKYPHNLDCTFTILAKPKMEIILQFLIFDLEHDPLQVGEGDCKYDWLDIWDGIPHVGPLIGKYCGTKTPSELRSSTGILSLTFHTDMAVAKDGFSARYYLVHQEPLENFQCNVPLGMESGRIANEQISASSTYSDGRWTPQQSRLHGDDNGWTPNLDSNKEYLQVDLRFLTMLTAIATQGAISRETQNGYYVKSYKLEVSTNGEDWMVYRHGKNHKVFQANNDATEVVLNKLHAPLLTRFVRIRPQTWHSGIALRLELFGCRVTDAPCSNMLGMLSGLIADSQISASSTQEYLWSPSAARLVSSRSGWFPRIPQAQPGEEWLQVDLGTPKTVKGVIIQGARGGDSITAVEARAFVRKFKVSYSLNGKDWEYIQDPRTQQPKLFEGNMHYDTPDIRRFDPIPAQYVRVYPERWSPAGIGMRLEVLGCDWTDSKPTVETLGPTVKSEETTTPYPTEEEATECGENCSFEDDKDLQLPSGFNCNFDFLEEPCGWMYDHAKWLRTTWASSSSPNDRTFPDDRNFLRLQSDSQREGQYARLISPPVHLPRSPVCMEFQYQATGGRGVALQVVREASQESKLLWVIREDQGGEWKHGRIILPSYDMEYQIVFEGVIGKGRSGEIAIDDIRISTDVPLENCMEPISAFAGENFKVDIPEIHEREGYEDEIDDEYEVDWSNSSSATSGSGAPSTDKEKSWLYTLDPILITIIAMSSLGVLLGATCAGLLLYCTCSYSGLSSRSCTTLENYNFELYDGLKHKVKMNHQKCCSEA

[9] = biological target: T1, Neuropilin-1; test: Binding affinity to N-terminal His6-tagged recombinant human NRP1-b1 domain expressed in Escherichia coli Rosetta Gami 2 (DE3) pLysS cells at 200 uM treated every 2 mins by ITC method
[10] = species: Mus musculus; test: Immunomodulating activity in C57/Bl6 mouse Nrp1-positive Treg cells assessed as inhibition of glioma conditioned media-induced TGFbeta production at 500 nM preincubated for 2 hrs followed by glioma conditioned media challenge measured after 12 hrs by ELISA; type: functional
How it was run: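 CD4+ Nrp1+ splenic T cells from 6-week-old C57/Bl6 mice were plated at 200000 per well on anti-CD3ε with anti-CD28 and expanded 72 h. Cells were pretreated 2 h with DMSO or 500 nM compound. They were then given 50% conditioned medium from serum-starved GL261 cells, and TGFβ was measured by ELISA after 12 h.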

[11] = system: Mus musculus; test: Volume of distribution in BALB/c mouse at 2 mg/kg, iv administered as bolus dose by LC-MS method; type: ADME, organism-based; settings: in vivo
How it was run: (§2)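 Female BALB/c mice, 6–8 weeks old, received 2 mg/kg as a tail-vein bolus formulated in 7.5% DMSO. Blood was taken by cardiac puncture at 5, 15, 30, 60, 180 and 240 min. Plasma was separated by centrifugation, snap-frozen and assayed by LC-MS/MS with electrospray ionization.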

[12] = system: Mus musculus; test: Half life in BALB/c mouse at 2 mg/kg, iv administered as bolus dose by LC-MS method; type: ADME, organism-based; settings: in vivo
How it was run: as §2

[13] = system: Mus musculus; test: Tmax in BALB/c mouse at 2 mg/kg, iv administered as bolus dose by LC-MS method; type: ADME, organism-based; settings: in vivo
How it was run: as §2

[14] = system: Mus musculus; test: AUC (infinity) in BALB/c mouse at 2 mg/kg, iv administered as bolus dose by LC-MS method; type: ADME, organism-based; design: dose 2 mg/kg, route intravenous, time infinity; settings: in vivo
How it was run: as §2

[15] = species: Homo sapiens; test: Antiinvasive activity in NRP1 expressing human A375P spheroids at 30 uM after 7 days; type: functional
[16] = system: HUVEC; test: Antimigratory activity in HUVEC assessed as delay in VEGFA-induced wound closure at 30 uM after 5 days; type: functional, cell-based; settings: Homo sapiens
How it was run: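 HUVECs were starved overnight in 1% EBM, then wounded at 95% confluence. Wells received 1% EGM with 0.1% DMSO, 25 ng/mL VEGF-A and/or 30 μM compound. Migration into the wound was imaged every 2 h by live-cell imaging. Three independent experiments, 12 replicates per treatment.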

[17] = system: Mus musculus; test: Cmax in BALB/c mouse at 2 mg/kg, iv administered as bolus dose by LC-MS method; type: ADME, organism-based; design: dose 2 mg/kg, route intravenous; settings: in vivo
How it was run: as §2

[18] = system: HUVEC; test: Antimigratory activity in VEGFA-induced HUVEC at 30 uM after 4 hrs by transwell assay relative to control; type: functional, Homo sapiens
How it was run: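 Transwell chemotaxis used 8 µm pore PET inserts. The bottom chamber held serum-free medium with or without 25 ng/mL VEGF-A, 0.1% DMSO, or 30 µM compound. HUVECs in serum-free EBM were added to the top chamber and incubated at 37 °C for 4 h. Non-migrated cells were removed, and membranes were fixed and stained. Migrated cells were counted in three random fields per well across five independent experiments, reported as mean ± SEM.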

[19] = system: Aorta; test: Antiangiogenic activity in wild type C57Bl/6 mouse aortic ring assessed as inhibition of VEGFA-induced vessel sprouting at 30 uM after 7 days relative to control; type: functional
How it was run: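 Thoracic aortas from female wild-type C57Bl/6 mice were cut into 0.5 mm rings, serum-starved overnight, and embedded in rat-tail type 1 collagen. Rings were cultured in OptiMEM with 2.5% FBS containing 0.1% DMSO, 25 ng/mL VEGF-A and/or 30 μM compound at 37 °C for 7 days, with medium changed on days 3 and 5. They were then fixed and stained with isolectin B4 and SMA, and sprout area was quantified by image analysis.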

[20] = system: HUVEC; test: Antimigratory activity in HUVEC at 30 uM after 4 hrs by transwell assay; type: functional, cell-based; settings: Homo sapiens
How it was run: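 HUVECs (1.5×10^5 per well, serum-free EBM) were placed in upper inserts with 8 µm pores. The bottom chamber held serum-free medium with 25 ng/mL VEGF-A, 0.1% DMSO, 30 μM compound, or VEGF-A plus compound. After 4 h at 37 °C, cells that migrated were stained and counted in three random fields; five independent experiments.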

[21] = system: HUVEC; test: Antiangiogenic activity in HUVEC co-cultured with HDF assessed as inhibition of number of VEGFA-induced branch points in tubular networks at 30 uM after 4 days by immunofluorescence method relative to control; type: functional; settings: Homo sapiens, 96 h
How it was run: as §1

[22] = biological target: T1, Neuropilin-1; test: Inhibition of biotinylated VEGF-A binding to N-terminal His6-tagged recombinant human NRP1-b1 domain expressed in Escherichia coli Rosetta Gami 2 (DE3) pLysS cells after 2 hrs
[23] = biological target: T1, Neuropilin-1; test: Inhibition of biotinylated VEGF-A binding to human NRP1 expressed in human DU145 cells after 2 hrs; type: cell-based

T1 sequence (O14786 whole entry, the tested form may be a part): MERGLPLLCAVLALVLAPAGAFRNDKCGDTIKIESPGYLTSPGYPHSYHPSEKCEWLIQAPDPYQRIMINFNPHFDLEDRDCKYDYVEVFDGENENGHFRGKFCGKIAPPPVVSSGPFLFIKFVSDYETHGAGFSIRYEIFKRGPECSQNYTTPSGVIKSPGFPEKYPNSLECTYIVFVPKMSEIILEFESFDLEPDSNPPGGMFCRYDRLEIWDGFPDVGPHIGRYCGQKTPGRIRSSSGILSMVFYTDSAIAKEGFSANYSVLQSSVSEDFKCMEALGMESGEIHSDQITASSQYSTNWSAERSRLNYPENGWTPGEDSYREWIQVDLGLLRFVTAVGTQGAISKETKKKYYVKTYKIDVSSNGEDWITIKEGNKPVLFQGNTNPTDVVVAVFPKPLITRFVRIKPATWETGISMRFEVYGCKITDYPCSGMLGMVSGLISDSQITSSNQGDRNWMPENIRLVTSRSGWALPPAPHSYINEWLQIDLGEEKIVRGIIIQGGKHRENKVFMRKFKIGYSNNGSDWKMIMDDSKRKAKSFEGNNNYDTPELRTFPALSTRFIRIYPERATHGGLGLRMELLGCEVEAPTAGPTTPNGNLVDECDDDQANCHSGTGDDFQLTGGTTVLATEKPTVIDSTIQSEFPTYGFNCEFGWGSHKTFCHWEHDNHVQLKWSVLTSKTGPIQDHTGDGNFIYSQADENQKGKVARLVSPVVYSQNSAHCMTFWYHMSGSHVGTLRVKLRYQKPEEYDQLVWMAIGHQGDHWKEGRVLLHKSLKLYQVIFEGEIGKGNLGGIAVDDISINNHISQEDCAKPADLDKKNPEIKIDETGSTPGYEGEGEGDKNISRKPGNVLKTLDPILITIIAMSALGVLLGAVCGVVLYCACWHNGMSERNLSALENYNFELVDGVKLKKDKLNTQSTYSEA

N=C(N)NCCC[C@H](NC(=O)c1sccc1NS(=O)(=O)c1cccc2nsnc12)C(=O)O
half-life [1]: 30 min

N=C(N)NCCC[C@H](NC(=O)c1sccc1NS(=O)(=O)c1cc(-c2cccc(CN3CCOCC3)c2)cc2c1OCC2)C(=O)O
Kd [2]: 3.76 µM

N=C(N)NCCC[C@H](NC(=O)c1sccc1NS(=O)(=O)c1cc(-c2cccc(CN3CCCCC3)c2)cc2c1OCC2)C(=O)O
Kd [2]: 1.17 µM

CCCCCCCC(=O)N[C@@H](CO)C(=O)N[C@H]1CSSC[C@@H]2NC(=O)[C@H]([C@@H](C)O)NC(=O)[C@H](CCCNC(=N)N)NC(=O)[C@H](CCC(=O)O)NC(=O)[C@H](CC(N)=O)NC(=O)[C@H](CC(C)C)NC(=O)[C@H](CCC(=O)O)NC(=O)[C@H](CC(C)C)NC(=O)[C@H](CCC(N)=O)NC(=O)[C@H](CCCNC(=N)N)NC(=O)[C@H](C)NC(=O)[C@H](CCCCN)NC(=O)[C@H](CSSC[C@@H](C(=O)N[C@@H](CC(=O)O)C(=O)N[C@@H](CCCCN)C(=O)N3CCC[C@H]3C(=O)N[C@@H](CCCNC(=N)N)C(=O)N[C@@H](CCCNC(=N)N)C(N)=O)NC(=O)[C@H](CCCNC(=N)N)NC2=O)NC(=O)[C@H](CCCNC(=N)N)NC(=O)[C@H](CO)NC(=O)[C@H](CC(=O)O)NC(=O)[C@H]([C@@H](C)O)NC(=O)[C@H](CC(N)=O)NC(=O)[C@H](CCCCN)NC1=O (Octanoyl-SCKNTDSRCKARQLELNERTCRCDKPRR-NH2; disulfide 2-21, 9-23)
Kd [3]: 0.076 µM
half-life at 10 µM [4]: < 5 min

N#CCC1CCN(Cc2cccc(-c3cc4c(c(S(=O)(=O)Nc5ccsc5C(=O)N[C@@H](CCCNC(=N)N)C(=O)O)c3)OCC4)c2)CC1
Kd [2]: 1.41 µM

N=C(N)NCCC[C@H](NC(=O)c1sccc1NS(=O)(=O)c1cc(-c2ccc(CN)cc2)cc2c1OCC2)C(=O)O
inhibition [5]: 50%
inhibition at 30 µM [6]: 40%
Activity [7]: Active
Activity [8]: inactive
Ka [9]: 4.14 ×10⁶ /M
inhibition [10]: Active
Vd [11]: 4.39682 L/kg
t1/2 [12]: 257 min
Tmax [13]: 4.8 min
AUC [14]: 2379 ng·h/mL
Activity [15]: inactive
Activity [16]: Active
Cmax [17]: 1678 ng/mL
Kd [2]: 1.32 µM
Activity [18]: >60%
fold change (FC) [19]: 7
Activity [20]: inactive
inhibition at 30 µM [21]: 41%
IC50 [22]: 0.609 µM
IC50 [23]: 1.6 µM

N=C(N)NCCC[C@H](NC(=O)c1sccc1NS(=O)(=O)c1cc(-c2ccccc2CN2CCC(N3CCOCC3)CC2)cc2c1OCC2)C(=O)O
Kd [2]: 1.5 µM

CNC(=O)C1CCN(Cc2ccccc2-c2cc3c(c(S(=O)(=O)Nc4ccsc4C(=O)N[C@@H](CCCNC(=N)N)C(=O)O)c2)OCC3)CC1
Kd [2]: 3.02 µM

N=C(N)NCCC[C@H](NC(=O)c1sccc1NS(=O)(=O)c1cc(-c2ccccc2CN2CCCCC2)cc2c1OCC2)C(=O)O
Kd [2]: 2.28 µM

N=C(N)NCCC[C@H](NC(=O)c1sccc1NS(=O)(=O)c1cc(-c2ccccc2CN2CCC(C(N)=O)CC2)cc2c1OCC2)C(=O)O
Kd [2]: 2.05 µM
